Source: ChEMBL document CHEMBL1142456, “4-Anilino-7-alkenylquinoline-3-carbonitriles as potent MEK1 kinase inhibitors” (Bioorg Med Chem, 2008)
Blank lines part the entries; values can stand above or below the molecule they belong to.

Key:
[1] = Plasma concentration in mouse at 50 mg/kg, po after 4 hrs; format: ADME, organism-based; parameters: dose 50 mg/kg, route oral
Procedure, shortened: (§1)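 Nude mice given a single 50 mg/kg oral dose. Blood levels measured at 2 and 4 h (one compound at 1 h), three mice per measurement, with coefficient of variation reported.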

[2] = Plasma concentration in mouse at 50 mg/kg, po after 2 hrs; format: ADME, organism-based; parameters: dose 50 mg/kg, route oral; procedure, shortened: as §1
[3] = Half life in nude mouse at 2 mg/kg, iv; format: ADME, organism-based; parameters: dose 2 mg/kg, route intravenous; settings: in vivo
Procedure, shortened: (§2)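 Female nude mice given a single dose, 2 mg/kg iv in 0.5% methylcellulose/1% Tween 80 brought to pH 3 with aqueous HCl, or 50 mg/kg by oral gavage. Three mice per group were bled by cardiac stick under isoflurane at 0.25, 0.5, 1, 4, 8 and 24 h and plasma collected. Cl, Vss, T1/2, Cmax, AUC extrapolated to infinity and %F were derived.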

[4] = AUC (infinity) in female rat at 10 mg/kg, po; format: ADME, organism-based; parameters: time infinity, dose 10 mg/kg, route oral; settings: plasma
[5] = Oral bioavailability in female rat at 10 mg/kg; format: ADME, organism-based; settings: in vivo
[6] = Clearance in female rat at 1 mg/kg, iv; format: ADME, organism-based; parameters: dose 1 mg/kg, route intravenous; settings: in vivo
[7] = Volume of distribution at steady state in nude mouse at 2 mg/kg, iv; format: ADME, organism-based; parameters: dose 2 mg/kg, route intravenous; settings: in vivo, read-out: Vdss; procedure, shortened: as §2
[8] = Clearance in nude mouse at 2 mg/kg, iv; format: ADME, organism-based; parameters: dose 2 mg/kg, route intravenous; settings: in vivo; procedure, shortened: as §2
[9] = Cmax in female rat at 10 mg/kg, po; format: ADME, organism-based; parameters: dose 10 mg/kg, route oral; settings: in vivo
[10] = Oral bioavailability in nude mouse at 50 mg/kg; format: ADME, organism-based; settings: in vivo; procedure, shortened: as §2
[11] = Metabolic stability in mouse liver microsomes; format: ADME, Microsome
Procedure, shortened: (§3)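 Stability measured as half-life on exposure to male CD-1 mouse and rat liver microsomes.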

[12] = Cmax in nude mouse at 50 mg/kg, po; format: ADME, organism-based; parameters: dose 50 mg/kg, route oral; settings: in vivo; procedure, shortened: as §2
[13] = Half life in female rat at 1 mg/kg, iv; format: ADME, organism-based; parameters: dose 1 mg/kg, route intravenous; settings: in vivo
[14] = Volume of distribution at steady state in female rat at 1 mg/kg, iv; format: ADME, organism-based; parameters: dose 1 mg/kg, route intravenous; settings: in vivo, read-out: Vdss
[15] = Apparent permeability across PAMPA membrane; format: ADME; settings: read-out: permeability
Procedure, shortened: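 Permeability measured in a PAMPA assay, reported in cm/s.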

[16] = Oral bioavailability in male rat at 10 mg/kg; format: ADME, organism-based; settings: in vivo
[17] = AUC (infinity) in male rat at 10 mg/kg, po; format: ADME, organism-based; parameters: time infinity, dose 10 mg/kg, route oral; settings: plasma
[18] = AUC (infinity) in nude mouse at 50 mg/kg, po; format: ADME, organism-based; parameters: time infinity, dose 50 mg/kg, route oral; settings: plasma; procedure, shortened: as §2
[19] = Volume of distribution at steady state in male rat at 1 mg/kg, iv; format: ADME, organism-based; parameters: dose 1 mg/kg, route intravenous; settings: in vivo, read-out: Vdss
[20] = Half life in male rat at 1 mg/kg, iv; format: ADME, organism-based; parameters: dose 1 mg/kg, route intravenous; settings: in vivo
[21] = Metabolic stability in CD1 rat liver microsomes; format: ADME, Microsome; procedure, shortened: as §3
[22] = Cmax in male rat at 10 mg/kg, po; format: ADME, organism-based; parameters: dose 10 mg/kg, route oral; settings: in vivo
[23] = Clearance in male rat at 1 mg/kg, iv; format: ADME, organism-based; parameters: dose 1 mg/kg, route intravenous; settings: in vivo
[24] = Plasma concentration in mouse at 50 mg/kg, po after 1 hr; format: ADME, organism-based; parameters: dose 50 mg/kg, route oral; procedure, shortened: as §1

Compound: Cn1ccnc1Sc1ccc(Nc2c(C#N)cnc3cc(/C=C/CCN4CCOCC4)ccc23)cc1Cl
concentration at 4 h [1]: 22 ng/mL | concentration at 2 h [2]: 95 ng/mL

Compound: Cn1ccnc1Sc1ccc(Nc2c(C#N)cnc3cc(/C=C/CN4CCCC4)ccc23)cc1Cl
concentration at 4 h [1]: 11 ng/mL | concentration at 1 h [24]: 72 ng/mL

Compound: Cn1ccnc1Sc1ccc(Nc2c(C#N)cnc3cc(/C=C/CCN4CCCC4)ccc23)cc1Cl
concentration at 4 h [1]: 82 ng/mL | concentration at 2 h [2]: 319 ng/mL

Compound: COc1cc2c(Nc3ccc(Sc4nccn4C)c(Cl)c3)c(C#N)cnc2cc1/C=C/CCN1CCN(C)CC1
concentration at 4 h [1]: 76 ng/mL | concentration at 2 h [2]: 267 ng/mL

Now from value to molecule:

half-life [3]: 54 min | AUC(0-inf) [4]: 988 ng·h/mL | bioavailability [5]: 23% | clearance [6]: 35.7 mL/min/kg | Vd [7]: 2.7 L/kg | clearance [8]: 66 mL/min/kg | Cmax [9]: 298 ng/mL | bioavailability [10]: 17% | half-life [11]: 16.5 min | Cmax [12]: 510 ng/mL | half-life [13]: 150 min | Vd [14]: 5.7 L/kg | Papp [15]: 0.45 ×10⁻⁶ cm/s | bioavailability [16]: 13% | AUC(0-inf) [17]: 204 ng·h/mL | concentration at 4 h [1]: 132 ng/mL | AUC(0-inf) [18]: 2170 ng·h/mL | Vd [19]: 7.6 L/kg | half-life [20]: 108 min | concentration at 2 h [2]: 494 ng/mL | half-life [21]: 21 min | Cmax [22]: 61 ng/mL | clearance [23]: 70.3 mL/min/kg
Compound: CCN1CCN(CC/C=C/c2ccc3c(Nc4ccc(Sc5nccn5C)c(Cl)c4)c(C#N)cnc3c2)CC1

concentration at 4 h [1]: 85 ng/mL | concentration at 2 h [2]: 368 ng/mL
Compound: CN1CCN(CC/C=C/c2ccc3c(Nc4ccc(Sc5nccn5C)c(Cl)c4)c(C#N)cnc3c2)CC1
